Experimental data from paper PMC3572763 (Molecular pharmaceutics, 2013).
Read-outs that look alike come from different tables or passages of the source.

Experiments:
[1] = Chemical stability in pH buffers; type: physicochemical; details: for T1/2 −pH 6.0: pH 6.0 buffer; for T1/2 −pH 6.0 / T1/2 pH 7.4: value given in h; for T1/2 pH 7.4: pH 7.4 buffer
[2] = mice; for AUC24hr / Cmax / Tmax hrs: GOCarb measured in plasma; for oral bioavailability: 10 mg/kg oral gavage relative to 1 mg/kg IV
[3] = test system: human lysosomal neuraminidase; details: cited from earlier work
Caco-2 monolayers = test: Caco-2 cell monolayers permeability; type: in vitro ADME, human; details: A to B
PEPT1 [4] = target: T1, PEPT1 (Homo sapiens, UniProt P46059); test: Direct uptake in PEPT1 over-expressing HeLa cells; type: cell-based; details: 1 mM
T1 sequence (P46059 1-708): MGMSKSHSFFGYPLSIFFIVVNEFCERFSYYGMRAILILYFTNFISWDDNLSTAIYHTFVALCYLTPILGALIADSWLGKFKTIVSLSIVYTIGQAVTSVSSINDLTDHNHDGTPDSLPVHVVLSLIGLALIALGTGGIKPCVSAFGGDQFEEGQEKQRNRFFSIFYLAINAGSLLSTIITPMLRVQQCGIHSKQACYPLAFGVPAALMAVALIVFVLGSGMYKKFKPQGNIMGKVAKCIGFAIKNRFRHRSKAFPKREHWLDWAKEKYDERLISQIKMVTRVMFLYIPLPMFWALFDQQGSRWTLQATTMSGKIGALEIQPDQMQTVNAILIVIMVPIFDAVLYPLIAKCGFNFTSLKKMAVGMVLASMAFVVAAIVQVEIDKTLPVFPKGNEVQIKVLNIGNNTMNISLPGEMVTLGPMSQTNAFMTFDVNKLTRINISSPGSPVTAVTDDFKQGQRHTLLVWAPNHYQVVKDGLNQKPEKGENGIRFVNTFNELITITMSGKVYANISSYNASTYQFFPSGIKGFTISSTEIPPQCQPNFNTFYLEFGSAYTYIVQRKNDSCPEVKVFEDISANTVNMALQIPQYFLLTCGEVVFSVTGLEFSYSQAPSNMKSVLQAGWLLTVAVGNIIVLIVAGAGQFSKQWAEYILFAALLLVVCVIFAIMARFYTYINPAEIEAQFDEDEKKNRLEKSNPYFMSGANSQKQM

PEPT1 [5] = target: T1, PEPT1; test: [3H]Gly-Sar uptake inhibition in Caco-2 cells; type: cell-based
Procedure, shortened: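 Caco-2 cells seeded at 5.0 × 10^4/well and grown 10 days. Washed and preincubated 15 min in pH 6.0 MES uptake buffer, then exposed 30 min at 37°C to 10 μM Gly-Sar (~1% [3H]) plus test compound 0.05–5 mM. Cells washed with ice-cold PBS, lysed in MeOH/water 1:1, counted by scintillation; IC50 by nonlinear fit; mean ± SEM, n = 3.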

[6] = cited from earlier work
rat jejunum = test: Single-pass intestinal; type: in vivo; details: rat jejunal perfusion
Type A strains = details: tissue culture; cited from earlier work
[7] = test system: H1N1 NWS/33 strain of influenza; details: cited from earlier work
Type B strains = details: tissue culture; cited from earlier work
[8] = literature; cited from earlier work
[9] = from literature, cited from earlier work

## CCOC(=O)C1=C[C@@H](OC(CC)CC)[C@H](NC(C)=O)[C@@H](NC(=N)N)C1 [GOC ethyl ester]
[1]
  T1/2 −pH 6.0: >20h
  T1/2 pH 7.4: >20h

## CCC(CC)O[C@@H]1C=C(C(=O)O)C[C@H](NC(=N)N)[C@H]1NC(C)=O [GOCarb, 4-Guanidine oseltamivir carboxylate]
[2]; 1 mg/kg IV
  AUC24hr: 487 ± 206 ng·h/mL
[2]; 10 mg/kg po-fasted
  AUC24hr: 278 ± 52 ng·h/mL
  Cmax: 50.9 ± 35.8 ng/mL
  Tmax hrs: 1.3 ± 0.6 h
[2]; 10 mg/kg po-fed
  AUC24hr: 291 ± 87 ng·h/mL
  Cmax: 65.4 ± 26.8 ng/mL
  Tmax hrs: 3.0 ± 1.2 h
[2]; fasted
  oral bioavailability: approximately 5%
[2]; fed
  oral bioavailability: approximately 5%
[3]
  fold more potent in inhibiting human lysosomal neuraminidase as compared to OC: ~ 10 fold
Caco-2 monolayers
  permeability across Caco-2 monolayers: negligible permeability
PEPT1 [4]
  uptake into transfected or non-transfected cells: virtually no uptake
PEPT1 [5]
  competition with [3H]Gly-Sar: little competition
[6]; in rats
  intestinal permeability: < 5%
[6]; species not stated in abstract
  oral bioavailability: 4%
Rat jejunum
  jejunal permeability: very low permeability
Rat jejunum; listed as parent drug
  jejunal permeability: essentially zero permeability
Type A strains
  fold more potent than OC: approximately 100 fold
[7]; H1N1 NWS/33 strain of influenza
  IC50: 0.9 nM
[7]; versus the A/NWS/33 virus, dashed line in Figure 8
  approximate EC50: ~5 ng/mL
Type B strains
  fold more potent than OC: ~13 fold
[1]; all pHs, up to 20 hours
  hydrolysis in buffers: limited hydrolysis
[1]
  T1/2 −pH 6.0: >20h
  T1/2 pH 7.4: >20h

## CC(C)[C@H](N)C(=O)OCCOCn1cnc2c(=O)[nH]c(N)nc21 [Valacyclovir]
[8]
  bioavailability in humans: up to 80%
[9]; pH 6.0
  T1/2 −pH 6.0: ND^b 69.7 h^c
[9]; pH 7.4
  T1/2 pH 7.4: ND^b >8 h^c
